Assay results as given in ChEMBL document CHEMBL3046475, “Inhibition of tobacco bacterial wilt with sulfone derivatives containing an 1,3,4-oxadiazole moiety” (J Agric Food Chem, 2012).
Values after ≈ are worked out from the molar mass of the structure shown.

How the values were obtained:
Ralstonia solanacearum [1] = experiment: Antibacterial activity against Ralstonia solanacearum assessed as growth inhibition at 500 ug/ml by turbidometer test (beneficial crop tobacco plant); assay type: functional
Ralstonia solanacearum [2] = experiment: Antibacterial activity against Ralstonia solanacearum assessed as growth inhibition at 200 ug/ml by turbidometer test (beneficial crop tobacco plant); assay type: functional
Ralstonia solanacearum [3] = experiment: Antibacterial activity against Ralstonia solanacearum assessed as growth inhibition by turbidometer test (beneficial crop tobacco plant); assay type: functional, organism-based
Ralstonia solanacearum [4] = experiment: Antibacterial activity against Ralstonia solanacearum in tobacco plant assessed as plant morbidity at 500 ug/ml measured after 7 days of spraying under green house conditions; assay type: functional
How it was run: (§1)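 Tobacco seedlings were raised by floating cultivation at 25 °C for 30 d, then transplanted at about the three-leaf stage into pots of 500 g soil, one plant per pot. Plants were sprayed with compound solutions. Morbidity and disease index were recorded per a standard disease investigation and classification protocol at 7, 14 and 21 d, with blank and negative controls.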

Ralstonia solanacearum [5] = experiment: Antibacterial activity against Ralstonia solanacearum in tobacco plant assessed as disease index at 500 ug/ml measured after 7 days of spraying under green house conditions; assay type: functional; how it was run: as §1
Ralstonia solanacearum [6] = experiment: Antibacterial activity against Ralstonia solanacearum in tobacco plant assessed as control efficacy at 500 ug/ml measured after 7 days of spraying under green house conditions; assay type: functional; how it was run: as §1
Ralstonia solanacearum [7] = experiment: Antibacterial activity against Ralstonia solanacearum in tobacco plant assessed as plant morbidity at 500 ug/ml measured after 14 days of spraying under green house conditions; assay type: functional; how it was run: as §1
Ralstonia solanacearum [8] = experiment: Antibacterial activity against Ralstonia solanacearum in tobacco plant assessed as disease index at 500 ug/ml measured after 14 days of spraying under green house conditions; assay type: functional; how it was run: as §1
Ralstonia solanacearum [9] = experiment: Antibacterial activity against Ralstonia solanacearum in tobacco plant assessed as control efficacy at 500 ug/ml measured after 14 days of spraying under green house conditions; assay type: functional; how it was run: as §1
Ralstonia solanacearum [10] = experiment: Antibacterial activity against Ralstonia solanacearum in tobacco plant assessed as plant morbidity at 500 ug/ml measured after 21 days of spraying under green house conditions; assay type: functional; how it was run: as §1
Ralstonia solanacearum [11] = experiment: Antibacterial activity against Ralstonia solanacearum in tobacco plant assessed as disease index at 500 ug/ml measured after 21 days of spraying under green house conditions; assay type: functional; how it was run: as §1
Ralstonia solanacearum [12] = experiment: Antibacterial activity against Ralstonia solanacearum in tobacco plant assessed as control efficacy at 500 ug/ml measured after 21 days of spraying under green house conditions; assay type: functional; how it was run: as §1
Ralstonia solanacearum [13] = experiment: Antibacterial activity against Ralstonia solanacearum in tobacco field assessed as inhibition of disease at 540 g/ha measured after 21 days of spraying; assay type: functional, organism-based
How it was run: (§2)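 Field trial with foliar spraying, scored 7, 14 and 21 d after treatment. Disease index = (4W + 3X + 2Y + Y)/4A from the plant disease classification sums. Inhibition % = (CK − PT1)/CK × 100, where CK is an untreated blank field. Statistics by ANOVA.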

Ralstonia solanacearum [14] = experiment: Antibacterial activity against Ralstonia solanacearum in tobacco field assessed as inhibition of disease at 540 g/ha measured after 7 days of spraying; assay type: functional, organism-based; how it was run: as §2
Ralstonia solanacearum [15] = experiment: Antibacterial activity against Ralstonia solanacearum in tobacco field assessed as inhibition of disease at 540 g/ha measured after 14 days of spraying; assay type: functional, organism-based; how it was run: as §2
Ralstonia solanacearum [16] = experiment: Antibacterial activity against Ralstonia solanacearum in tobacco field assessed as inhibition of disease at 405 g/ha measured after 7 days of spraying; assay type: functional; how it was run: as §2
Ralstonia solanacearum [17] = experiment: Antibacterial activity against Ralstonia solanacearum in tobacco field assessed as inhibition of disease at 405 g/ha measured after 14 days of spraying; assay type: functional; how it was run: as §2
Ralstonia solanacearum [18] = experiment: Antibacterial activity against Ralstonia solanacearum in tobacco field assessed as inhibition of disease at 405 g/ha measured after 21 days of spraying; assay type: functional; how it was run: as §2
[19] = Ralstonia solanacearum, read-out: EC50

CCS(=O)(=O)c1nnc(-c2cccc(F)c2)o1
inhibition at 500 µg/mL (Ralstonia solanacearum [1]): 100% | inhibition at 200 µg/mL (Ralstonia solanacearum [2]): 100% | EC50 (Ralstonia solanacearum [3]; [19]): 47.9 µg/mL (≈ 187 µM)

CCS(=O)(=O)c1nnc(-c2ccccc2)o1
inhibition at 500 µg/mL (Ralstonia solanacearum [1]): 100% | inhibition at 200 µg/mL (Ralstonia solanacearum [2]): 100% | EC50 (Ralstonia solanacearum [3]; [19]): 39.8 µg/mL (≈ 167 µM) | Activity (Ralstonia solanacearum [4]): 60% | Activity (Ralstonia solanacearum [5]): 60% | Efficacy (Ralstonia solanacearum [6]): 34.6% | Activity (Ralstonia solanacearum [7]): 100% | Activity (Ralstonia solanacearum [8]): 86.7% | Efficacy (Ralstonia solanacearum [9]): 12% | Activity (Ralstonia solanacearum [10]): 100% | Activity (Ralstonia solanacearum [11]): 91.7% | Efficacy (Ralstonia solanacearum [12]): 8.3%

CCS(=O)(=O)c1nnc(-c2ccc(F)c(F)c2)o1
inhibition at 500 µg/mL (Ralstonia solanacearum [1]): 52% | inhibition at 200 µg/mL (Ralstonia solanacearum [2]): 46.7%

CCS(=O)(=O)c1nnc(-c2ccc(F)cc2F)o1
inhibition at 500 µg/mL (Ralstonia solanacearum [1]): 100% | inhibition at 200 µg/mL (Ralstonia solanacearum [2]): 92.3% | EC50 (Ralstonia solanacearum [3]; [19]): 60.3 µg/mL (≈ 220 µM)

COc1ccc(-c2nnc(S(C)(=O)=O)o2)cc1OC
inhibition at 500 µg/mL (Ralstonia solanacearum [1]): 10.1% | inhibition at 200 µg/mL (Ralstonia solanacearum [2]): 6%

CCS(=O)(=O)c1nnc(-c2ccc(Cl)c([N+](=O)[O-])c2)o1
inhibition at 500 µg/mL (Ralstonia solanacearum [1]): 46% | inhibition at 200 µg/mL (Ralstonia solanacearum [2]): 17%

CS(=O)(=O)c1nnc(Cc2ccc(Cl)cc2)o1
inhibition at 500 µg/mL (Ralstonia solanacearum [1]): 31% | inhibition at 200 µg/mL (Ralstonia solanacearum [2]): 19.2%

CS(=O)(=O)c1nnc(-c2ccc(Cl)c([N+](=O)[O-])c2)o1
inhibition at 500 µg/mL (Ralstonia solanacearum [1]): 20.1% | inhibition at 200 µg/mL (Ralstonia solanacearum [2]): 0%

CCS(=O)(=O)c1nnc(-c2ccc(C)cc2)o1
inhibition at 500 µg/mL (Ralstonia solanacearum [1]): 39% | inhibition at 200 µg/mL (Ralstonia solanacearum [2]): 15%

CS(=O)(=O)c1nnc(-c2ccc(F)c(F)c2)o1
inhibition at 500 µg/mL (Ralstonia solanacearum [1]): 12% | inhibition at 200 µg/mL (Ralstonia solanacearum [2]): 11.1%

Saisentong
inhibition (Ralstonia solanacearum [13]): 67.3% | inhibition (Ralstonia solanacearum [1]): 100% | inhibition (Ralstonia solanacearum [2]): 100% | Activity (Ralstonia solanacearum [4]): 6.7% | Activity (Ralstonia solanacearum [5]): 6.7% | Efficacy (Ralstonia solanacearum [6]): 92.7% | Activity (Ralstonia solanacearum [7]): 73.3% | Activity (Ralstonia solanacearum [8]): 40% | Efficacy (Ralstonia solanacearum [9]): 59.3% | Activity (Ralstonia solanacearum [10]): 100% | Activity (Ralstonia solanacearum [11]): 78.3% | Efficacy (Ralstonia solanacearum [12]): 21.7% | inhibition (Ralstonia solanacearum [14]): 61.2% | inhibition (Ralstonia solanacearum [15]): 71.1%

CCS(=O)(=O)c1nnc(-c2ccc(OC)c(OC)c2)o1
inhibition at 500 µg/mL (Ralstonia solanacearum [1]): 9.3% | inhibition at 200 µg/mL (Ralstonia solanacearum [2]): 2.8%

COPPER HYDROXIDE [listing 1 of 2 here]
EC50 (Ralstonia solanacearum [3]): 45.9 µg/mL

CCS(=O)(=O)c1nnc(Cc2ccc(Cl)cc2)o1
inhibition at 500 µg/mL (Ralstonia solanacearum [1]): 31.4% | inhibition at 200 µg/mL (Ralstonia solanacearum [2]): 18.7%

CCS(=O)(=O)c1nnc(-c2ccc(F)cc2)o1
inhibition (INH) (Ralstonia solanacearum [16]): 65.3% | inhibition (INH) (Ralstonia solanacearum [17]): 68.8% | inhibition (INH) (Ralstonia solanacearum [18]): 71.9% | inhibition at 500 µg/mL (Ralstonia solanacearum [1]): 100% | inhibition at 200 µg/mL (Ralstonia solanacearum [2]): 100% | EC50 (Ralstonia solanacearum [3]; [19]): 32.1 µg/mL (≈ 125 µM) | Activity (Ralstonia solanacearum [4]): 13.3% | Activity (Ralstonia solanacearum [5]): 13.3% | Efficacy (Ralstonia solanacearum [6]): 85.5% | Activity (Ralstonia solanacearum [7]): 60% | Activity (Ralstonia solanacearum [8]): 40% | Efficacy (Ralstonia solanacearum [9]): 59.3% | Activity (Ralstonia solanacearum [10]): 100% | Activity (Ralstonia solanacearum [11]): 61.7% | Efficacy (Ralstonia solanacearum [12]): 38.3%

CS(=O)(=O)c1nnc(-c2ccccc2Br)o1
inhibition at 500 µg/mL (Ralstonia solanacearum [1]): 14.2% | inhibition at 200 µg/mL (Ralstonia solanacearum [2]): 9.9%

COPPER HYDROXIDE [listing 2 of 2 here]
Activity (Ralstonia solanacearum [4]): 50.3% | Activity (Ralstonia solanacearum [5]): 53.3% | Efficacy (Ralstonia solanacearum [6]): 41.9% | Activity (Ralstonia solanacearum [7]): 100% | Activity (Ralstonia solanacearum [8]): 95% | Efficacy (Ralstonia solanacearum [9]): 3.4% | Activity (Ralstonia solanacearum [10]): 100% | Activity (Ralstonia solanacearum [11]): 100% | Efficacy (Ralstonia solanacearum [12]): 0%
